Reference: ChEMBL document CHEMBL3853294, “Design, synthesis and biological evaluation of novel HSP70 inhibitors: N, N'-disubstituted thiourea derivatives” (Eur J Med Chem, 2016)

Columns and labels:
[1] = target: Chaperone protein DnaK (Escherichia coli) (UniProt P0A6Y8); test: Inhibition of Escherichia coli DnaK ATPase activity incubated on shaker for 10 mins followed by 30 mins incubation by malachite green reagent based colorimetric assay
[2] = target: Chaperone protein DnaK (Escherichia coli) (UniProt P0A6Y8); test: Inhibition of Escherichia coli DnaK ATPase activity at 200 uM incubated on shaker for 10 mins followed by 30 mins incubation by malachite green reagent based colorimetric assay
[3] = Growth inhibition of human BT474 cells at 10 uM after 72 hrs by cell titer-glo based luminescence assay; design: species or system BT-474; conditions: read-out: GI
How it was run: (§1)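 Cells were trypsinised and seeded at 5000 cells/well, then cultured 24 h at 37 °C. Compound was added at 10 µM, alone or with 1 µM lapatinib, and incubated 72 h at 37 °C. CellTiter-Glo reagent was added at a volume equal to the medium, followed by 3 min shaking and 10 min at room temperature. Luminescence (ATP) was read and normalised to the blank control group.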

Homo sapiens [4] = organism: Homo sapiens; test: Inhibition of HSP70 in human BT/LapR1.0 cells assessed as potentiation of 1 uM of lapatinib-induced growth inhibition after 72 hrs by measuring coefficient of drug interaction by cell titer-glo based luminescence assay
[5] = Growth inhibition of human BT/LapR1.0 cells at 10 uM after 72 hrs by cell titer-glo based luminescence assay; conditions: read-out: GI
How it was run: as §1

BT-474 [6] = test: Potentiation of lapatinib-induced growth inhibition of human BT474 cells assessed as coefficient of drug interaction after 72 hrs by cell titer-glo based luminescence assay; type: functional
Homo sapiens [7] = organism: Homo sapiens; test: Inhibition of HSP70 in human BT/LapR1.0 cells assessed as potentiation of 1 uM of lapatinib-induced growth inhibition at 10 uM after 72 hrs by cell titer-glo based luminescence assay
How it was run: as §1

BT-474 [8] = test: Potentiation of lapatinib-induced growth inhibition of human BT474 cells at 10 uM after 72 hrs by cell titer-glo based luminescence assay; type: functional; conditions: BT-474, 72 h, read-out: GI
How it was run: as §1

Compound	inhibition [1]	inhibition [2]	inhibition at 72 h, 10 µM [3]	Activity (Homo sapiens [4])	inhibition at 72 h, 10 µM [5]	Activity (BT-474 [6])	growth inhibition (GI) (Homo sapiens [7])	inhibition of growth at 10 µM (BT-474 [8])
COc1ccc(-c2nc(-c3cc(C(F)(F)F)cc(C(F)(F)F)c3)n(Cc3ccc(C(N)=O)cc3)c2-c2ccc(OC)cc2)cc1	Dose-dependent effect	53%						
N#Cc1ccc(COC[C@H]2O[C@@H](n3c(NCc4ccc(Cl)c(Cl)c4)nc4c(N)ncnc43)[C@H](O)[C@@H]2O)cc1	Dose-dependent effect	43%						
COc1cc(/C=C/C(=O)NC(NC(=S)Nc2ccccc2C)C2CC2)cc(OC)c1OC (stereo unspecified)		< 20%	44%	0.79	6.8%	<1	44.2%	87.4%
